Activity calls are given as the source filed them. The rule behind the calls is not given here.
Columns and labels:
[1] = tested on: HepG2; experiment: Cytotoxicity against human HepG2 cells assessed as cellular growth at 50 uM incubated for 1 hr prior to TNF alpha stimulation measured after 48 hrs by SRB assay; type: functional
How it was run: (§1)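 HepG2 cells in DMEM with 10% FBS and penicillin/streptomycin were allowed to adhere 24 h, and a T0 plate was fixed. Compound was given for 1 h at 37 °C, with or without 20 ng/ml TNFα, then 48 h more. Cells were stained with 0.4% SRB for 30 min at RT, washed in 1% acetic acid, and solubilized in 10 mM Tris. OD read at 515 nm; one-way ANOVA.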

[2] = tested on: HepG2; experiment: Cytotoxicity against human HepG2 cells assessed as cellular growth at 50 uM after 48 hrs by SRB assay in absence of TNFalpha; type: functional; how it was run: as §1
[3] = tested on: HepG2; experiment: Inhibition of TNFalpha-induced NFkappaB (unknown origin)-dependent transcriptional activity expressed in human HepG2 cells at 1 uM incubated for 1 hr prior to TNFalpha induction measured after 6 hrs by dual-luciferase reporter gene assay; type: cell-based
How it was run: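 HepG2 cells in DMEM with 10% FBS were lipofectamine-transfected with 10 ng/well pGL4.32 NF-κB-Luc plus Renilla control. Compound in DMSO was given in fresh medium for 1 h at 37 °C, then TNFα (final 20 ng/ml) for 6 h. Cells were lysed in passive lysis buffer. Firefly light units were normalized to Renilla; one-way ANOVA.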

[4] = tested on: UACC-62; experiment: Cytotoxicity against human UACC62 cells after 48 hrs by SRB assay; type: functional; details: UACC-62, 48 h
How it was run: (§2)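 Screened by the NCI Developmental Therapeutics Program in dose-response format. GI50 was determined by the sulforhodamine B protocol.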

[5] = tested on: OVCAR-4; experiment: Cytotoxicity against human OVCAR4 cells after 48 hrs by SRB assay; type: functional; details: OVCAR-4, 48 h; how it was run: as §2
[6] = tested on: HCT-15; experiment: Cytotoxicity against human HCT15 cells after 48 hrs by SRB assay; type: functional; details: HCT-15, 48 h; how it was run: as §2
[7] = tested on: HCC 2998; experiment: Cytotoxicity against human HCC2998 cells after 48 hrs by SRB assay; type: functional; details: HCC 2998, 48 h; how it was run: as §2
[8] = tested on: SF-268; experiment: Cytotoxicity against human SF268 cells after 48 hrs by SRB assay; type: functional; details: SF-268, 48 h; how it was run: as §2
[9] = tested on: IGROV-1; experiment: Cytotoxicity against human IGROV1 cells after 48 hrs by SRB assay; type: functional; details: IGROV-1, 48 h; how it was run: as §2
[10] = tested on: RXF 393; experiment: Cytotoxicity against human RXF393 cells after 48 hrs by SRB assay; type: functional; details: RXF 393, 48 h; how it was run: as §2
[11] = tested on: Hs-578T; experiment: Cytotoxicity against human Hs578T cells after 48 hrs by SRB assay; type: functional; how it was run: as §2
[12] = tested on: PC-3; experiment: Cytotoxicity against human PC3 cells after 48 hrs by SRB assay; type: functional; details: PC-3, 48 h; how it was run: as §2
[13] = tested on: SN12C; experiment: Cytotoxicity against human SN12C cells after 48 hrs by SRB assay; type: functional; how it was run: as §2
[14] = Cytotoxicity against human NCI-ADR-RES cells after 48 hrs by SRB assay; type: functional; how it was run: as §2
[15] = tested on: CAKI-1; experiment: Cytotoxicity against human Caki1 cells after 48 hrs by SRB assay; type: functional; details: CAKI-1, 48 h; how it was run: as §2
[16] = tested on: DU-145; experiment: Cytotoxicity against human DU145 cells after 48 hrs by SRB assay; type: functional; details: DU-145, 48 h; how it was run: as §2
[17] = tested on: SK-MEL-28; experiment: Cytotoxicity against human SK-MEL-28 cells after 48 hrs by SRB assay; type: functional; details: SK-MEL-28, 48 h; how it was run: as §2
[18] = tested on: SNB-19; experiment: Cytotoxicity against human SNB19 cells after 48 hrs by SRB assay; type: functional; details: SNB-19, 48 h; how it was run: as §2
[19] = tested on: HCT-116; experiment: Cytotoxicity against human HCT116 cells after 48 hrs by SRB assay; type: functional; details: HCT-116, 48 h; how it was run: as §2
[20] = tested on: UO-31; experiment: Cytotoxicity against human UO31 cells after 48 hrs by SRB assay; type: functional; details: UO-31, 48 h; how it was run: as §2
[21] = tested on: SF-295; experiment: Cytotoxicity against human SF295 cells after 48 hrs by SRB assay; type: functional; details: SF-295, 48 h; how it was run: as §2
[22] = tested on: 786-0; experiment: Cytotoxicity against human 786-0 cells after 48 hrs by SRB assay; type: functional; details: 786-0, 48 h; how it was run: as §2
[23] = Cytotoxicity against human SKOC3 cells after 48 hrs by SRB assay; type: functional; details: SKOC3, 48 h; how it was run: as §2
[24] = tested on: T47D; experiment: Cytotoxicity against human T47D cells after 48 hrs by SRB assay; type: functional; how it was run: as §2
[25] = tested on: OVCAR-3; experiment: Cytotoxicity against human OVCAR3 cells after 48 hrs by SRB assay; type: functional; details: OVCAR-3, 48 h; how it was run: as §2
[26] = tested on: SF-539; experiment: Cytotoxicity against human SF539 cells after 48 hrs by SRB assay; type: functional; details: SF-539, 48 h; how it was run: as §2
[27] = tested on: SW-620; experiment: Cytotoxicity against human SW620 cells after 48 hrs by SRB assay; type: functional; details: SW-620, 48 h; how it was run: as §2
[28] = tested on: OVCAR-8; experiment: Cytotoxicity against human OVCAR8 cells after 48 hrs by SRB assay; type: functional; details: OVCAR-8, 48 h; how it was run: as §2
[29] = tested on: Malme-3M; experiment: Cytotoxicity against human MALME-3M cells after 48 hrs by SRB assay; type: functional; how it was run: as §2
[30] = tested on: UACC-257; experiment: Cytotoxicity against human UACC257 cells after 48 hrs by SRB assay; type: functional; details: UACC-257, 48 h; how it was run: as §2
[31] = tested on: A498; experiment: Cytotoxicity against human A498 cells after 48 hrs by SRB assay; type: functional; details: A498, 48 h; how it was run: as §2
[32] = tested on: LOX IMVI; experiment: Cytotoxicity against human LOXIMVI cells after 48 hrs by SRB assay; type: functional; how it was run: as §2
[33] = tested on: MDA-MB-435; experiment: Cytotoxicity against human MDA-MB-435 cells after 48 hrs by SRB assay; type: functional; details: MDA-MB-435, 48 h; how it was run: as §2
[34] = tested on: MCF7; experiment: Cytotoxicity against human MCF7 cells after 48 hrs by SRB assay; type: functional; details: MCF7, 48 h; how it was run: as §2
[35] = tested on: SK-MEL-2; experiment: Cytotoxicity against human SK-MEL-2 cells after 48 hrs by SRB assay; type: functional; details: SK-MEL-2, 48 h; how it was run: as §2
[36] = tested on: BT-549; experiment: Cytotoxicity against human BT549 cells after 48 hrs by SRB assay; type: functional; details: BT-549, 48 h; how it was run: as §2
[37] = tested on: SNB-75; experiment: Cytotoxicity against human SNB75 cells after 48 hrs by SRB assay; type: functional; details: SNB-75, 48 h; how it was run: as §2
[38] = tested on: MDA-MB-231; experiment: Cytotoxicity against human MDA-MB-231 cells after 48 hrs by SRB assay; type: functional; details: MDA-MB-231, 48 h; how it was run: as §2
[39] = tested on: COLO 205; experiment: Cytotoxicity against human COLO205 cells after 48 hrs by SRB assay; type: functional; details: COLO 205, 48 h; how it was run: as §2
[40] = tested on: M14; experiment: Cytotoxicity against human M14 cells after 48 hrs by SRB assay; type: functional; details: M14, 48 h; how it was run: as §2
[41] = tested on: TK-10; experiment: Cytotoxicity against human TK10 cells after 48 hrs by SRB assay; type: functional; details: TK-10, 48 h; how it was run: as §2
[42] = tested on: U-251; experiment: Cytotoxicity against human U251 cells after 48 hrs by SRB assay; type: functional; details: U-251, 48 h; how it was run: as §2
[43] = tested on: KM12; experiment: Cytotoxicity against human KM12 cells after 48 hrs by SRB assay; type: functional; details: KM12, 48 h; how it was run: as §2

## c1ccc(CN2CCN(c3ncnc4ccccc34)CC2)cc1
[1]
  Activity: -17.6%
[2]
  Activity: -16.7%
[3]
  inhibition: Active

## Oc1ccc(Br)cc1CN1CCN(c2nc(-c3ccccc3)nc3ccccc23)CC1
[1]
  Activity: 13%
[2]
  Activity: 15.5%
[3]
  inhibition: Active

## c1ccc(CN2CCN(c3nc(-c4ccccc4)nc4ccccc34)CC2)cc1
[1]
  Activity: 13.7%
[2]
  Activity: 30.7%
[3]
  inhibition: Active

## c1ccc2c(NCCc3c[nH]c4ccccc34)ncnc2c1
[4]
  GI50: 14.1 µM
[1]
  Activity: -30%
[5]
  GI50: 1.5 µM
[6]
  GI50: 24 µM
[7]
  GI50: 26.3 µM
[8]
  GI50: 34.7 µM
[9]
  GI50: 14.1 µM
[10]
  GI50: 30.9 µM
[11]
  GI50: 60.3 µM
[12]
  GI50: 19.5 µM
[13]
  GI50: 30.2 µM
[14]
  GI50: 5.6 µM
[15]
  GI50: 2.2 µM
[16]
  GI50: 27.5 µM
[17]
  GI50: 25.1 µM
[18]
  GI50: 50.1 µM
[19]
  GI50: 6.3 µM
[20]
  GI50: 14.5 µM
[21]
  GI50: 3.5 µM
[22]
  GI50: 33.9 µM
[23]
  GI50: 58.9 µM
[24]
  GI50: 12 µM
[25]
  GI50: 19.1 µM
[26]
  GI50: 39.8 µM
[27]
  GI50: 41.7 µM
[28]
  GI50: 5.5 µM
[29]
  GI50: 29.5 µM
[2]
  Activity: -22.3%
[30]
  GI50: 9.8 µM
[3]
  inhibition: Active
[31]
  GI50: 2.8 µM
[32]
  GI50: 15.5 µM
[33]
  GI50: 10.2 µM
[34]
  GI50: 11.2 µM
[35]
  GI50: 30.9 µM
[36]
  GI50: 12.3 µM
[37]
  GI50: 22.9 µM
[38]
  GI50: 21.9 µM
[39]
  GI50: 28.2 µM
[40]
  GI50: 24.6 µM
[41]
  GI50: 20.4 µM
[42]
  GI50: 30.9 µM
[43]
  GI50: 19.1 µM

## c1ccc(-c2nc(NCCc3ccc4c(c3)OCO4)c3ccccc3n2)cc1
[1]
  Activity: -46.8%
[2]
  Activity: -30.7%
[3]
  inhibition: Active

## Oc1ccc(CN2CCN(c3ncnc4ccccc34)CC2)cc1
[1]
  Activity: -13.3%
[2]
  Activity: -5.3%
[3]
  inhibition: Active

## Oc1ccccc1CN1CCN(c2ncnc3ccccc23)CC1
[1]
  Activity: -26%
[2]
  Activity: -21.7%
[3]
  inhibition: Active

From ChEMBL document CHEMBL2311328, “Molecular docking and synthesis of novel quinazoline analogues as inhibitors of transcription factors NF-κB activation and their anti-cancer activities” (2013)
